We go through twelve molecules from ChEMBL document CHEMBL1926591, “Synthesis of quinolinomorphinan-4-ol derivatives as δ opioid receptor agonists” (Bioorg Med Chem, 2012).

Assay [1] concerns the target T1, Kappa-type opioid receptor (Cavia porcellus, UniProt P41144). Nature of the assay: Displacement of [3H]U-69,593 from kappa opioid receptor in guinea pig cerebrum membranes. Format: cell membranes, Membrane. In outline:
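Kappa binding used guinea pig cerebrum membranes labelled with [³H]U-69,593 and displaced by test compound. Nonspecific binding was taken with […] unlabeled U-69,593. Ki was obtained via Cheng–Prusoff.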
(In general: Loss of bound radioactivity is the signal in a displacement assay; it reports binding, not function.)

The species entered for another assay is Rattus norvegicus. Nature of the assay: Selectivity ratio of Ki for mu opioid receptor in rat cerebrum membranes to Ki for delta opioid receptor in rat cerebrum membranes. In kind it is cell membranes. As to conditions: Membrane. In outline:
(§1)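 Rat cerebrum membranes; mu sites labelled with [³H]DAMGO and delta sites with [³H]DADLE, displaced by varying test concentrations. Nonspecific binding was defined with unlabeled levallorphan. Ki was derived from displacement data using the Cheng–Prusoff equation.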

In assay [2] the target is Delta-type opioid receptor (Rattus norvegicus, UniProt P33533). Nature of the assay: Displacement of [3H]DADLE from delta opioid receptor in rat cerebrum membranes. Format: cell membranes, Membrane. A digest of the protocol: as §1
Chain of Delta-type opioid receptor (Rattus norvegicus, UniProt P33533) (P33533 whole entry): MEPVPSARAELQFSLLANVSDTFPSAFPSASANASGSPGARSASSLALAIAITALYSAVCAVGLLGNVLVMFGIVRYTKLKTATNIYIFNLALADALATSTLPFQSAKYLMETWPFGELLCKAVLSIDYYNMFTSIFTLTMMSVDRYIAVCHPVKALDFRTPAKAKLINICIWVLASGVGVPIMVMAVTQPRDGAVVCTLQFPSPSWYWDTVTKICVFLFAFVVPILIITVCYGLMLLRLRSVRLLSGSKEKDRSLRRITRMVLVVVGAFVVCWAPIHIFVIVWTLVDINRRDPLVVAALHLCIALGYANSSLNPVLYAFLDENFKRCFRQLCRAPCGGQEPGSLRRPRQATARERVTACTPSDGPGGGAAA
Assay [3] concerns the target T2, Delta-type opioid receptor (Homo sapiens, UniProt P41143). Nature of the assay: Agonist activity at human recombinant delta opioid receptor expressed in human HEK293 cells by [35S]GTPgammaS binding assay. In kind it is functional, cell-based. Background: GTPγS is a poorly hydrolysed GTP analogue; its binding reports G protein activation.
A short description of assay [4]: Selectivity ratio of Ki for kappa opioid receptor in guinea pig cerebrum membranes to Ki for delta opioid receptor in rat cerebrum membranes. Format: cell membranes. Particulars: Membrane.
Assay [5] has as its target Mu-type opioid receptor (Rattus norvegicus, UniProt P33535). Nature of the assay: Displacement of [3H]DAMGO from mu opioid receptor in rat cerebrum membranes. Format: cell membranes, Membrane. In outline:
as §1

The target of assay [6] is T2, Delta-type opioid receptor. Nature of the assay: Ratio of (-)TAN-67 EC50 to compound EC50 for human recombinant delta opioid receptor expressed in human HEK293 cells. Format: cell-based. A digest of the protocol: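 [³⁵S]GTPγS binding used purchased HEK-293 membranes carrying human recombinant delta receptor. Incubation buffer was 50 mM Tris, 1 mM EDTA, 12.5 mM MgCl₂, 100 mM NaCl and 0.5% BSA. It contained GDP, 0.1 nM [³⁵S]GTPγS and graded compound concentrations. (−)-TAN-67 served as the standard delta agonist.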

The target of assay [7] is T2, Delta-type opioid receptor. Nature of the assay: Ratio of SNC80 EC50 to compound EC50 for human recombinant delta opioid receptor expressed in human HEK293 cells. In kind it is cell-based.
The target in assay [8] is Delta-type opioid receptor (Mus musculus, UniProt P32300). Nature of the assay: Displacement of [3H]DPDPE from delta opioid receptor in mouse whole brain membranes without cerebellum. Format: cell membranes, Membrane.
Chain of Delta-type opioid receptor (Mus musculus, UniProt P32300) (P32300 whole entry): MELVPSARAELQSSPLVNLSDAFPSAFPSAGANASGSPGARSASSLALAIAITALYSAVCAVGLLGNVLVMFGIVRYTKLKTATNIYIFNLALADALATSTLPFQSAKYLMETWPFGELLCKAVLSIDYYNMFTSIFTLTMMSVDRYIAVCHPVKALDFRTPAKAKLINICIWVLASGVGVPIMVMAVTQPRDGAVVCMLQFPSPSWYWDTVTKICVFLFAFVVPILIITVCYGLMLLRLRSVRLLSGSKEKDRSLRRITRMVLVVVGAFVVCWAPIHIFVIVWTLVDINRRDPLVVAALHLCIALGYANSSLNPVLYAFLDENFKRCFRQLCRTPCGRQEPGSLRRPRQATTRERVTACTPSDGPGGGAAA
Assay [9] addresses Mu-type opioid receptor (Mus musculus, UniProt P42866). Nature of the assay: Displacement of [3H]DAMGO from mu opioid receptor in mouse whole brain membranes without cerebellum. In kind it is cell membranes, Membrane.
For assay [10], the target named is T1, Kappa-type opioid receptor. Nature of the assay: Displacement of [3H]U-69,593 from kappa opioid receptor in guinea pig cerebellum membranes. In kind it is cell membranes, Membrane.

T1 sequence (P41144 whole entry): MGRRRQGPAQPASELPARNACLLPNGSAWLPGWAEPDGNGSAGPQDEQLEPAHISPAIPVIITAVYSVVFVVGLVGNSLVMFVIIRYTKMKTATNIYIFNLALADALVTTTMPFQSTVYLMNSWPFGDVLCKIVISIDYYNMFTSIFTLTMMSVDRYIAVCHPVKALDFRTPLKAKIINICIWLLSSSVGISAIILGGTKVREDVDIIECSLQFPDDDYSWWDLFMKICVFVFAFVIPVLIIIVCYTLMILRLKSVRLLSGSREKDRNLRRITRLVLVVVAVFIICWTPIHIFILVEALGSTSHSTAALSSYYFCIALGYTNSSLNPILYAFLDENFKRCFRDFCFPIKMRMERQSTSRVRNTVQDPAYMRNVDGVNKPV
T2 sequence (P41143 whole entry): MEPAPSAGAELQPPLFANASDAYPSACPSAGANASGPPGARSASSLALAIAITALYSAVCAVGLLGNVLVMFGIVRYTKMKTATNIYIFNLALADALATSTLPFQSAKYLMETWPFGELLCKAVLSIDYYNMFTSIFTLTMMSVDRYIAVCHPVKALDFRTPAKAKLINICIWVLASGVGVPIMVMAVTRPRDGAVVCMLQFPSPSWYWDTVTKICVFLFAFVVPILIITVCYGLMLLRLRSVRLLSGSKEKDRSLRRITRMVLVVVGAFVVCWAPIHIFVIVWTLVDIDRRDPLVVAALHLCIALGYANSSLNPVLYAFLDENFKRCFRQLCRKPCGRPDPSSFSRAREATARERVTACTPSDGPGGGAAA
Chain of Mu-type opioid receptor (Rattus norvegicus, UniProt P33535) (P33535 whole entry): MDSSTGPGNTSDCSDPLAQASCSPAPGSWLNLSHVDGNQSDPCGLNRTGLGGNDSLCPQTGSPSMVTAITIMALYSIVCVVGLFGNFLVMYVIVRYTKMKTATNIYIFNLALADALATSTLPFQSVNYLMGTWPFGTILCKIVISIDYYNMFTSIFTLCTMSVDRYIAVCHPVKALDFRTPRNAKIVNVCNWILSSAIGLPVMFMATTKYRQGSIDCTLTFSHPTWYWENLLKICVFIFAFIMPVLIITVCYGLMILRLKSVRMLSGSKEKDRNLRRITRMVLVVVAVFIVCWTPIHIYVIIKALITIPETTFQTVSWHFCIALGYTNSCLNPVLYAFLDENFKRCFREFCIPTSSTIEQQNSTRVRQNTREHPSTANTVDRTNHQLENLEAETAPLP
Chain of Mu-type opioid receptor (Mus musculus, UniProt P42866) (P42866 whole entry): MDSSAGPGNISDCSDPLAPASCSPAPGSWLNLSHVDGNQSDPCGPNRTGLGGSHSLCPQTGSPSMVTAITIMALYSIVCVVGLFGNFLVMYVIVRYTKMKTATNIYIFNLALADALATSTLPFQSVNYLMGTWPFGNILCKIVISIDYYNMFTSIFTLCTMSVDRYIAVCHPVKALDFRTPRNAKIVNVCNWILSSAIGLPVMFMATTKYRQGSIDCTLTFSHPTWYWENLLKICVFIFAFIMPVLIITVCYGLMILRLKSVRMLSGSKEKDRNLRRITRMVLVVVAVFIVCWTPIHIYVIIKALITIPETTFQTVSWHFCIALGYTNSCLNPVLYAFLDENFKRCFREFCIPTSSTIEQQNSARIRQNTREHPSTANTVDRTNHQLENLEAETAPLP

By Ki is commonly meant the dissociation constant of the complex between target and ligand, obtained from inhibition or displacement. What is called EC50 is the midpoint of the concentration-response curve. As for `CC(C)CN1CC[C@]23Cc4nc5ccccc5cc4C[C@H]2[C@H]1Cc1cccc(O)c13`, the Ki was 516 nM in assay [1], 1.22 nM in assay [2] and 323 nM on Mu-type opioid receptor [5]. Moreover, the values for the Ratio Ki (in the assay filed under Rattus norvegicus; in assay [4]) were 265 and 423, respectively. In addition, the EC50 in [3] was 2.34 nM.

As to `CN1CC[C@]2(c3cccc(O)c3)Cc3nc4ccccc4cc3C[C@H]2C1`, the figures for the Ratio Ki (in the assay filed under Rattus norvegicus; in [4]) were 197 and 509, respectively.

Take `CC(C)CN1CC[C@]23Cc4nc5ccccc5cc4C[C@H]2[C@H]1Cc1ccc(O)cc13`: the Ratio Ki in the assay filed under Rattus norvegicus amounted to 124; in [4] it was 23.2. In addition, the Ratio EC50 in [6] and in [7] was 10 each time.

With `Oc1ccc2c3c1O[C@H]1c4nc5ccccc5cc4C[C@H]4[C@@H](C2)N(CC2CC2)CC[C@]314`, the results for the Ki (in assay [1]; in [2]; at Mu-type opioid receptor [5]) were 14.8 nM, 0.43 nM and 13 nM, respectively. Moreover, the Ratio Ki was 30.2 in the assay filed under Rattus norvegicus and 34.4 in assay [4].

With `Oc1cccc2c1[C@]13CCN(CC4CC4)[C@H](C2)[C@@H]1Cc1cc2ccccc2nc1C3`, the inhibition constant (Ki) in assay [1] came out at 17.5 nM; in [2] it was 0.27 nM; on Mu-type opioid receptor [5] it was 148 nM. Also, the Ratio Ki came to 548 in the assay filed under Rattus norvegicus and 64.8 in assay [4]. For the same molecule, the EC50 in assay [3] was 0.19 nM.

On to `Oc1ccc2c(c1)[C@]13CCN(CC4CCC4)[C@H](C2)[C@@H]1Cc1cc2ccccc2nc1C3`, for which the values for the Ki (in assay [8]; at Mu-type opioid receptor [9]; in [10]) were 0.12 nM, 6.31 nM and 1.07 nM, respectively.

Consider `Oc1ccc2c(c1)[C@]13CCN(CC4CCCC4)[C@H](C2)[C@@H]1Cc1cc2ccccc2nc1C3`, for which the Ki in assay [8] was determined as 0.35 nM; on Mu-type opioid receptor [9], 20.1 nM; in assay [10], 3.54 nM.

With `Oc1ccc2c(c1)[C@]13CCN(CCc4ccccc4)[C@H](C2)[C@@H]1Cc1cc2ccccc2nc1C3`, the Ki came out at 4.68 nM in [8], 12.5 nM at Mu-type opioid receptor [9] and 17.9 nM in [10].

As to `Oc1ccc2c(c1)[C@]13CCN(CC4CC4)[C@H](C2)[C@@H]1Cc1cc2ccccc2nc1C3`, the Ratio Ki in the assay filed under Rattus norvegicus was 4.1; in [4], 1.9. In addition, the Ratio EC50 in assay [6] and in [7] was 10 each time.

As for `CN1CC[C@]23Cc4nc5ccccc5cc4C[C@H]2[C@H]1Cc1ccc(O)cc13`, the results for the Ki (in assay [8]; at Mu-type opioid receptor [9]; in assay [10]) were 0.29 nM, 23.2 nM and 14.3 nM, respectively. The Ratio Ki turned out to be 82.4 in the assay listed under Rattus norvegicus and 72.9 in assay [4]. Further, the Ratio EC50 in assay [6] and in [7] was 10 each time.

For `Oc1ccc2c(c1)[C@]13CCN(Cc4ccccc4)[C@H](C2)[C@@H]1Cc1cc2ccccc2nc1C3`, the Ki in assay [8] came to 12.4 nM; at Mu-type opioid receptor [9] it was 76.9 nM; in [10], 50 nM.

Turning to `CN1CC[C@]23Cc4nc5ccccc5cc4C[C@H]2[C@H]1Cc1cccc(O)c13`, the results for the Ki (in assay [1]; in assay [2]; on Mu-type opioid receptor [5]) were 263 nM, 1 nM and 51.8 nM, respectively. Also, the Ratio Ki in the assay listed under Rattus norvegicus was found to be 51.8; in [4], 263. Besides, the EC50 in [3] came to 1.77 nM.
